HUVEC prolif 384: blocks proliferation of human endothelial cells; viability, % at 10 µM (by protocol); hit rate 1.1% among 86,000; HUVEC proliferation, CellTiter-Glo luminescence, 72 h; hits give low values;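 active = viability at or below 30%; inactive = viability above 30%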;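 also: 100% = median luminescence of DMSO-only cell control wells on each plate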
HCT116 bCat-KO: beta-catenin-lacking colon tumor cell growth suppression; AID 818; hit rate 1.5% among 140,000; viability, % at 10 µM; HCT116 beta-catenin knockout viability, CellTiter-Glo, 60 h; hits give low values;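 active = viability at or under a set limit, the compound median less 4 SD, cut at about 6% in these data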;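 also: 0% = Hyamine 1622 control at 20 µM and 100% = untreated cell control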
Lung fibro prol: blocks proliferation of human lung fibroblasts; hit rate 1.1% among 85,000; AID 719; LL 47 human lung fibroblast viability, ATP luminescence; hits give low values; viability, % at 10 µM;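 active = viability at or below 50% in the single dose screen; inactive = viability above 50%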;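 also: compound exposure lasted 72 h before the ATP readout; 100% = median luminescence of untreated cell-only wells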
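Material: Human LL 47 lung fibroblast cells | Input: 1,150 cells/well | Buffer or medium: IMEM plus 15% FBS | Compound dosing: 0.1% DMSO in all compound wells | Times: Overnight cell rest, 72 h compound treatment at 37 °C | Signal: CellTiter-Glo luminescence measuring cellular ATP | Measure: % viability versus median cells-only luminescence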
H69AR inhibit: blocks growth of human H69AR lung tumor cells; AID 598; hit rate 6% among 85,000; H69AR lung tumor viability, ATP luminescence, 72 h; hits give low values; viability, % at 10 µM;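 active = viability at or below 40%; inactive = viability above 40%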;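 also: multidrug resistant small cell line overexpressing MRP-1 efflux transporter; 100% = mean luminescence of untreated control wells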
PTEN del growth: suppresses growth of cells with PTEN deletion; HCT116 PTEN-null viability, CellTiter-Glo, 60 h; hits give low values; viability, % at 10 µM; hit rate 1.2% among 140,000;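 active = viability at or below a set limit, 4 SD under the median of all tested compounds, cut at about 3.7% in these data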;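 also: PTEN knockout HCT116 line with beta catenin targeted HCT116 as companion control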
Starred values were filed as active, the others as inactive; nt = not tested or not shown. The entries come from a sample that favours hits as a whole.

SMILES | HUVEC prolif 384 | HCT116 bCat-KO | Lung fibro prol | H69AR inhibit | PTEN del growth
CC(C)(C)C(=O)[C@@H]1[C@@H]2C(=O)N(Cc3ccccc3)C(=O)[C@@H]2[C@H]2c3ccccc3C=CN12 | 105.3 | 89.2 | 101.0 | 33.7* | 91.4
CCOc1ccc(-c2nnc3n2N=C(c2ccc(OC)cc2)CS3)cc1 | 97.3 | 86.5 | 84.8 | 50.5 | 84.1
O=S(=O)(Cc1ccccc1)N1CCc2ccccc21 | 76.6 | 60.2 | 96.5 | 27.6* | 44.1
CC1=CC(C)(C)Nc2ccc(OC(=O)c3cccnc3)cc21 | 53.3 | 0.7* | 23.2* | 2.6* | 1.1*
Clc1cccc(-c2nnc3sc(-c4ccccc4)nn23)c1 | 102.1 | nt | 103.6 | 84.5 | nt
CCN1CCN(c2cc(C)c3cc(NC(=O)Cc4ccccc4OC)ccc3n2)CC1 | nt | 58.8 | nt | nt | 76.4
COc1ccc2c(Cl)c(C(=O)N/N=C/c3ccc4c(c3)OCO4)sc2c1 | nt | 56.0 | nt | nt | 10.8
Cc1ccc(Nc2c(N)c(=O)oc3ccccc23)cc1 | 66.6 | 34.3 | 71.7 | 12.8* | 24.6
Cc1cc(C)n(-c2nnc3n2N=C(c2ccccc2)CS3)n1 | 88.0 | 99.6 | 104.9 | 81.8 | 104.5
O=C1CC(=O)CC(c2ccco2)C1 | 96.8 | 93.9 | 99.4 | 89.0 | 96.6
CCOc1c(Br)ccc2c1sc1nc[nH]c(=O)c12 | 25.7* | 91.5 | 98.9 | 79.2 | 86.4
Cc1c(-c2nc(N)nc(Nc3ccc(F)cc3)n2)oc2ccccc12 | 58.5 | 85.3 | 81.4 | 21.4* | 86.5
C1CN(c2nc3nonc3nc2N2CCOCC2)CCO1 | 88.6 | nt | 105.2 | 89.5 | nt
COc1cc(NS(=O)(=O)c2ccc(C)cc2C)cc(OC)c1OC | 86.7 | 41.5 | 93.6 | 24.5* | 48.2
COC(=O)[C@@]1(Cc2ccc(OC)cc2)[C@@H]2C(=CC(=O)[C@H]2CC(=O)C(=O)N(C)C)CN1C(=O)c1ccccc1 | nt | 2.2* | nt | nt | 2.5*
CCCCCCC(=O)Nc1ccc(C(=O)N/N=C/c2cccnc2)cc1 | nt | 95.2 | nt | nt | 89.7
CCOc1ccc(CC(=O)Nc2c(C(N)=O)oc3ccc(Br)cc23)cc1OCC | 98.8 | 55.1 | 91.8 | 36.5* | 53.5
FC(F)(F)c1cc(-c2ccco2)nc(NCc2cccnc2)n1 | 55.0 | 46.9 | 96.1 | 29.3* | 52.3
COc1ccccc1N1CCN(C(=O)c2oc3ccccc3c2C)CC1 | 58.4 | nt | 87.4 | 17.5* | nt
Oc1ccccc1-c1nnc(SCCN2CCOCC2)n1Cc1ccccc1 | 87.9 | 2.7* | 24.3* | 14.7* | 2.4*
Cc1nn(-c2ccccc2)c(Cl)c1/C=N/Nc1nc2ccccc2[nH]1 | nt | 31.6 | nt | nt | 29.3
COc1ccc(-c2c(C(F)(F)F)oc3cc(OCC(=O)Nc4ccccc4C(F)(F)F)ccc3c2=O)cc1OC | nt | 1.4* | nt | nt | 4.5
CCNC(=S)N/N=C/c1cn(Cc2ccc(F)cc2)c2ccccc12 | nt | 96.1 | nt | nt | 102.0
CCCc1cc(=O)n2[nH]c(C)c(-c3ccccc3)c2n1 | 75.6 | 89.4 | 103.2 | 54.6 | 83.2
CC1CN(S(=O)(=O)c2ccc(NC(=O)c3cc(-c4ccccc4O)n[nH]3)cc2)CC(C)O1 (stereo not drawn) | 55.3 | 16.9 | 73.9 | 11.6* | 8.4
SMILES | HUVEC prolif 384 | HCT116 bCat-KO | Lung fibro prol | H69AR inhibit | PTEN del growth
CCOC(=O)C1CCCN(Cc2cc(Br)ccc2OC)C1 (stereo not drawn) | 107.6 | 87.9 | 100.9 | 103.9 | 91.7
Cn1nc(-c2ccc(Cl)cc2)c2cc(C(=O)NCCCN3CCCC3)sc21 | 1.7* | 1.5* | 13.9* | 0.9* | 1.7*
COc1ccc(-c2nnc(CSc3nc4ccccc4c(=O)n3CC(C)C)o2)cc1OC | 94.8 | 84.3 | 96.8 | 63.0 | 69.9
O=C(Nc1ccccc1)c1ccc(NCc2cccnc2)c(S(=O)(=O)N2CCOCC2)c1 | 102.8 | 111.5 | 102.1 | 73.6 | 102.9
CCc1ccc(NC(=S)N(CCCN2CCOCC2)Cc2ccccn2)cc1 | nt | 85.0 | nt | nt | 85.3
Oc1ccc(C2Nc3cccc4cccc(c34)N2)c(O)c1 | 82.3 | 94.8 | 82.8 | 17.0* | 81.3
COC(=O)c1sccc1NC(=O)CN(C)NS(=O)(=O)c1ccc([N+](=O)[O-])cc1 | nt | 103.3 | nt | nt | 103.4
O=C(CC1CCCCC1)c1c(O)c2ccccc2oc1=O | 3.2* | 44.7 | 94.7 | 103.6 | 45.1
O=C(O)C1CCCN1C(=O)Nc1ccc(Cl)cc1 (stereo not drawn) | nt | 96.3 | nt | nt | 102.9
CC(C)OP(=O)(OC(C)C)C(NC(=O)c1ccc(Br)cc1)c1ccccc1 (stereo not drawn) | 77.7 | 68.3 | 94.4 | 28.3* | 51.5
CCC(=O)Oc1ccc2c(C)cc(=O)oc2c1C(=O)c1ccccc1 | nt | 86.5 | nt | nt | 93.9
O=C(Nc1cccc(Cl)c1)Nc1nnc(CSCCOc2ccc(Cl)cc2)s1 | nt | 4.2* | nt | nt | 5.6
COc1cccc(/C=N/n2c(N)nc3ccccc32)c1OC | 74.6 | 98.5 | 89.1 | 74.5 | 90.3
COc1cccc(C(=O)c2sc(NC(C)C)nc2N)c1 | 51.8 | 4.9* | 42.6* | 45.9 | 3.8
CCOC(=O)c1c(CNCCN(CC)CC)n(C)c2cc(Br)c(OC)cc12 | 45.1 | 56.3 | 83.8 | 33.5* | 59.3
O=c1sc2ccccc2n1CCCOc1ccccc1 | 91.4 | 89.4 | 96.2 | 89.7 | 87.2
O=C(Nc1nc2ccccc2[nH]1)c1ccc(Cl)c(S(=O)(=O)N2CCCC2)c1 | 75.1 | 25.4 | 73.1 | 12.0* | 39.0
CCOc1ccc2nc(NC(=O)CSc3nc4cccnc4n3C)sc2c1 | 68.4 | 80.8 | 96.7 | 26.5* | 74.0
O=C(Nc1ccc(Cl)cc1C(=O)NCCN1CCOCC1)c1ccc(Cl)cc1Cl | 77.4 | 91.0 | 92.0 | 37.8* | 106.6
CCc1nc(SCC(=O)Nc2ccc3c(c2)OCCO3)c2oc3ccccc3c2n1 | 19.6* | 50.0 | 93.7 | 0.9* | 57.8
O=C(O)[C@H](CSCc1ccccc1)NS(=O)(=O)c1ccc(F)cc1 | nt | 92.6 | nt | nt | 112.6
O=C(/C=C/NNC(=O)c1ccccc1)c1ccccc1 | 100.9 | 87.0 | 19.9* | 87.4 | 90.9
Cc1noc(C)c1COC(=O)c1ccc2c(c1)S(=O)(=O)c1ccccc1C2=O | 95.4 | 99.3 | 106.6 | 83.6 | 96.1
O=C(Cn1ncc2c(=O)oc3ccccc3c21)NCCCN1CCCC1=O | 91.1 | 96.7 | 101.5 | 100.9 | 98.2
CCOC(=O)c1oc2ccc(S(=O)(=O)n3nc(-c4ccccc4)cc3N)cc2c1C | 100.3 | 50.3 | 92.4 | 85.5 | 42.3
SMILES | HUVEC prolif 384 | HCT116 bCat-KO | Lung fibro prol | H69AR inhibit | PTEN del growth
CCC(C(=O)O/N=C(\N)c1ccc(C)cc1)c1ccccc1 (stereo not drawn) | 86.0 | 99.7 | 93.2 | 52.5 | 100.3
COc1ccc(N2CCN(C(=O)c3ccc(CS(=O)(=O)c4ccc(OC)cc4)o3)CC2)cc1 | 100.4 | 83.4 | 94.9 | 81.5 | 89.1
Cc1ccc(C2Oc3ccccc3C3=C2C(c2cccs2)n2ncnc2N3)cc1 (stereo not drawn) | 66.0 | 26.1 | 44.2* | 18.2* | 23.1
Cc1ccc2nc(SCC(=O)Nc3ccccc3N3CCOCC3)c(C#N)cc2c1 | 44.4 | 57.5 | 95.0 | 23.8* | 58.4
Cc1ccc2c(c1)c1c3n2CCCN(Cc2ccccc2)C3CCC1 (stereo not drawn) | 82.3 | 77.9 | 86.0 | 36.4* | 76.3
CNC(=S)N/N=C(\C)c1ccc(N2CCOCC2)cc1 | nt | 4.8* | nt | nt | 1.3*
